A selection: hits, their analogues and other compounds. The true share with any hit is near 6.5%.
PostGolgi yeast: growth inhibition of a yeast mutant, post-Golgi transport screen; post-Golgi transport phenotypic cell assay; 98,000 compounds, 0.9% hits; inhibition, % at 10 µM;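 further: yeast cells grown in 1536-well plates; yeast grown about 18 h at 30C before absorbance read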
E coli WT exp: blocks growth of wild type E. coli BW25113 | 98,000 compounds, 0.15% hits | OD600 absorbance | growth inhibition, % at 100 µM;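 active means growth inhibition above about 50% at one test dose, limit read from the data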;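 further: growth measured after 20 h incubation at 37 °C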
tolC growth inh: E. coli tolC mutant growth inhibition; E. coli BW25113 tolC mutant growth, OD615; growth inhibition, % at 10 µM (by protocol); 65,000 compounds, 2.2% hits; AID 573;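 active means growth inhibition at or above a cutoff equal to the mean over every tested compound plus 3 SD, cut at about 60% in these data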;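 further: growth measured after 20 h incubation at 37 °C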
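Test system: E. coli BW25113 ΔtolC::kan bacteria; incubation: 37 °C, 20 h exposure; medium: LB broth supplemented with 50 µg/mL kanamycin; read-out basis: percent growth inhibition; signal: A615 absorbance measurement; compound: 10 µM final, single dose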
PTK2B oligo ant: antagonists of human Pyk2 oligomerization. Q14289. Q293 cells, Pyk2 FERM NanoBiT luminescence; hits give low values. z-score (the deposit names both 25 µM and 10 µM). 99,000 compounds, 0.83% hits. AID 1347419;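 active means Z-score of -3 or lower, scaled per plate to the spread of control and sample wells; inactive means z-score above -3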;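 further: negative z-score means lost luminescence so less FERM oligomerization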
Target sequence (Q14289 whole entry, looked up): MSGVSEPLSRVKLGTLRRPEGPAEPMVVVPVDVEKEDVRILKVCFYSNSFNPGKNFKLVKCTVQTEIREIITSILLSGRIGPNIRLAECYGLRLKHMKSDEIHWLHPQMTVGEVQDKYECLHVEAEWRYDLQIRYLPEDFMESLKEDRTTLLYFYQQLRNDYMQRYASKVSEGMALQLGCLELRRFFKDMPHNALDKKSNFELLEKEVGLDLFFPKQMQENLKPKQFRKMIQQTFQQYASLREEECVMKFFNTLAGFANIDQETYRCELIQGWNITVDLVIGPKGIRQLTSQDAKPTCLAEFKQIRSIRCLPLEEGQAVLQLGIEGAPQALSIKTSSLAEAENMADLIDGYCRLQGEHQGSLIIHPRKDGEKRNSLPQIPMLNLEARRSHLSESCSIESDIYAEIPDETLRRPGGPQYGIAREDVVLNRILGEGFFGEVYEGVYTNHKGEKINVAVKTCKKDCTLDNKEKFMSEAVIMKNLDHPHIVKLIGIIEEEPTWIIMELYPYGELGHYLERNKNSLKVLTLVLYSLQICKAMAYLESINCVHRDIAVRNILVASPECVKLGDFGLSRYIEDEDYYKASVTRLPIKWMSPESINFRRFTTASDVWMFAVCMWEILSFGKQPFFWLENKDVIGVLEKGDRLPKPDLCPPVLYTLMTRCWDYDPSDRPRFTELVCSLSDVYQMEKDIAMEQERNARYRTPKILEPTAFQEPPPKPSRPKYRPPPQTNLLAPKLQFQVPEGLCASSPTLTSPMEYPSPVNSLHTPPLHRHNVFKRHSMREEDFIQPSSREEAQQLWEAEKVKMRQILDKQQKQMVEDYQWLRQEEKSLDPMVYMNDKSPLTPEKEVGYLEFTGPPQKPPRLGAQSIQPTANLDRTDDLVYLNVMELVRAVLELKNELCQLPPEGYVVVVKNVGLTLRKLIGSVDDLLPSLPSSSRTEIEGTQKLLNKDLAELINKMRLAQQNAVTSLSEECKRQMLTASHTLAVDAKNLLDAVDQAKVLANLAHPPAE
PostGolgi ctrl: yeast control strain growth, post-Golgi counter-screen; efflux-deficient yeast background strain, growth absorbance A615, 16 h; inhibition, % at 10 µM; 98,000 compounds, 5% hits
Calb biofilm kill: kills Candida albicans biofilms; inhibition, % at 6 µM; C. albicans biofilm + clotrimazole, Alamar Blue; 85,000 compounds, 0.14% hits;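 active means inhibition above 20%; inactive means inhibition below 20%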;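 further: preformed 24 hr biofilms exposed to compound for 48 hr; 0% = biofilm without compound and 100% = blank killed by clotrimazole plus chlorhexidine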
Starred values were filed as active, the others as inactive; x = no result shown. Unless noted, no stated cut-off is given here; in the data, active means inhibition above about 30%; inactive means the rest.

SMILES	PostGolgi yeast	E coli WT exp	tolC growth inh	PTK2B oligo ant	PostGolgi ctrl	Calb biofilm kill
CC(C)(C)OC(=O)NNC1CC(=O)N(c2ccccc2F)C1=O (stereo not drawn)	21	-2	x	-0.36	3	x
COc1c(N2CCN(C(=S)Nc3ccccc3)C(C)C2)c(F)cc2c(=O)c(C(=O)O)cn(C3CC3)c12 (stereo not drawn)	-4	99*	x	x	9	x
CN1C=CC2=C(C#N)C(N)C(C#N)(C#N)C(c3ccccc3)C2C1 (stereo not drawn)	0	6	-4	-3.7*	3	11
Nc1nc(-c2ccccc2)cc(-c2ccccc2O)n1	54*	-22	-2	-0.48	35*	-2
COc1ccccc1-c1cc(C(F)(F)F)n2ncc(S(=O)(=O)c3ccccc3)c2n1	-5	-9	x	-1.8	46*	x
Cc1cccc(NC(=O)CCc2c(C)nc3ncnn3c2C)n1	-3	0	x	0.82	0	3
O=C(NC1CCCCC1)C(c1ccc2ncccc2c1)N(Cc1cccs1)C(=O)c1cccs1 (stereo not drawn)	25	-13	x	-2.9	1	x
COc1ccc(-c2cc(C(F)(F)F)nc(S(C)(=O)=O)n2)cc1	68*	6	x	0.04	62*	x
CC(SC1CCCC1)C(=O)NC(C)(C#N)C(C)C (stereo not drawn)	19	0	-3	1.2	31*	5
Cc1ccc(-c2noc(CCC(=O)NCCc3ccccc3Cl)n2)cc1	-4	-1	9	0.62	6	0
O=C(CSc1ccc2ccccc2n1)c1ccc2c(c1)OCO2	9	-26	x	-0.45	32*	7
CC(=O)N1CCN(c2cc(N3CCc4ccccc4C3)c(F)cc2[N+](=O)[O-])CC1	0	-20	x	-1.4	23	x
O=C(O)CNC(=O)c1ccc(S(=O)(=O)N2CCOCC2)cc1	-2	1	x	0.81	-8	-2
N#Cc1nc(COc2ccc(F)cc2)oc1N1CCN(Cc2ccccc2)CC1	-7	-13	65*	1.6	27	0
Cc1occc1C(=O)Nc1ccccc1C(=O)O	17	1	12	0.01	6	4
COc1ccc(S(=O)(=O)N2CCC(C(=O)N3CCc4ccccc4C3)CC2)cc1Cl	-2	-13	x	-0.7	49*	4
O=C(c1cc(Br)c(Br)s1)N1CCN(C/C=C/c2ccccc2)CC1	8	-24	x	-0.69	46*	3
O=c1oc2cc(Oc3ccc(C(F)(F)F)cc3[N+](=O)[O-])ccc2c2c1CCCC2	0	-6	x	-0.03	10	x
O=C(Nc1ccc2c(c1)OCO2)C1CCCN(S(=O)(=O)Cc2ccccc2)C1 (stereo not drawn)	-4	-5	-10	0.81	42*	5
Cc1ccc(N(C(=O)C2CCCO2)C2C=CS(=O)(=O)C2)cc1Cl (stereo not drawn)	2	-1	-7	0.67	2	4
OCCN(CCO)c1nc(N2CCCCC2)c2nc(N(CCO)CCO)nc(N3CCCCC3)c2n1	x	x	100*	x	x	16
CCCSc1nc2c(cnn2-c2ccccc2)c(=O)[nH]1	8	-9	11	x	33*	14
CCOC(=O)CN1C(=N)N(c2nc(NC(C)C)nc(NC(C)C)n2)CC1=O	x	x	x	-1.4	x	7
CCN(CC)c1ccc(-c2nn3c(-c4cccnc4)nnc3s2)cc1	-14	-7	18	-1.9	39*	x
CCOC(=O)C1CCCc2c1[nH]c1c(C(N)=O)cccc21 (stereo not drawn)	7	-3	x	-0.14	34*	-4
SMILES	PostGolgi yeast	E coli WT exp	tolC growth inh	PTK2B oligo ant	PostGolgi ctrl	Calb biofilm kill
COc1ccccc1OCC(=O)N(Cc1nc(-c2ccc(Cl)cc2)no1)C(C)C	-8	-15	10	x	46*	0
COc1cc(NS(=O)(=O)c2ccc(NC(=O)c3ccco3)cc2)nc(OC)n1	-6	-3	-14	-0.33	35*	2
Cc1ccc(Cl)cc1NC(=O)N[C@@H](C)C(=O)O	-3	0	x	-0.34	2	x
O=C1Nc2ccccc2/C1=N/c1sc2c(c1C(=O)NCCc1ccccc1)CCCC2	11	-5	x	0.52	1	x
COc1cccc(C2(CSc3nnc(-c4cc(OC)c(OC)c(OC)c4)o3)OCCO2)c1	4	-14	x	-0.42	19	x
COC(=O)c1sccc1NC(=O)c1cccnc1	12	4	8	0.11	-14	2
COC(=O)c1ccc(/C=C(\C#N)c2nc3ccccc3s2)cc1	23	4	x	0.88	-1	9
Cc1cc(Nc2nc3ccccc3nc2Cl)n(-c2ccc([N+](=O)[O-])cc2)n1	1	-10	x	-2.4	32*	-2
CCCCCCn1c(SCCC)nc2c1c(=O)[nH]c(=O)n2C	-7	-9	25	0.02	27	4
Cc1ccccc1NC(=O)c1ccc(-c2ccc(Cl)cc2Cl)o1	-1	-24	x	-0.23	54*	-2
CCCn1nnc(NC(=S)NC(=O)CC)n1	-3	-2	x	0.26	5	x
CCOc1ccc(NC(=O)c2ccccc2OCC(=O)c2ccccc2)cc1	3	-1	x	-1.8	23	x
CCCN(CCC)C(=O)CSc1nc2ccccc2c(=O)n1C1CCCC1	4	-13	77*	-1.6	27	4
Cc1ccc(NC(=O)c2ccccc2N(C)S(C)(=O)=O)cc1C	2	1	x	0	5	6
O=C1CCCC(O)=C1C1C2=C(CCCC2=O)Oc2ccccc21 (stereo not drawn)	0	-1	8	-1.1	3	6
Cc1cc(C(=O)OCc2nnc(-c3ccccc3)o2)c(C)n1-c1ccccc1	-10	-15	63*	1.9	9	9
COc1ccc(Cc2c(N)nc(N)nc2N)cc1	4	15	x	0.63	3	x
Cn1c(=O)c(NCCc2ccccc2)c2c3c(cccc31)C(=O)c1ccccc1-2	0	-12	x	1.2	48*	4
c1ccc(C(c2c[nH]c3ccccc23)c2c[nH]c3ccccc23)nc1	-5	-17	x	-2.5	8	-1
CCCOC(=O)c1ccc(Oc2cn[nH]c2-c2ccc(OC)cc2O)cc1	6	-2	95*	-1.3	43*	9
COc1cccc(NC(=O)COC(=O)CNS(=O)(=O)c2c(F)cccc2F)c1	x	x	x	0.51	x	x
COC(=O)CSc1nc(N)c(C#N)c(C(C)C)c1C#N	-2	5	-6	-1.1	4	3
Cc1cc(C)n2c(SCc3ccc(Cl)cc3Cl)nnc2n1	-4	-13	x	-0.45	36*	6
CC(=O)N1c2ccccc2C(=O)C1N1CCCCC1 (stereo not drawn)	7	2	-6	1.2	10	9
Cc1ccc2nc(NC(=O)CCNS(=O)(=O)c3cccs3)sc2c1	14	1	11	-0.87	36*	3
CCCNS(=O)(=O)c1ccc(OCC(=O)N2CCC(C(=O)OCC)CC2)cc1	-7	4	49	0.26	31*	4
Cc1cc(S(=O)(=O)NCCc2ccccc2)c(C)s1	-3	7	18	-0.98	13	x
